Assay results from ChEMBL document CHEMBL5724801, “EUbOPEN Chemogenomics Library - Multiplex” (2024).
Values joined by “and” are separate entries in the source; they are usually repeats but may differ in a detail not shown here. Identical values can stand only once.

Test system: Fibroblast
Test: Multiplex assay against human fibroblast
Format: toxicity, cell-based
How it was run: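 Live cells were stained at seeding with Hoechst33342, BioTracker Green Microtubule Cytoskeleton Dye, MitoTracker Red and Annexin V Alexa Fluor 680, then imaged on a CQ1 microscope at 37°C and 5% CO2 after compound addition. CellPathfinder machine-learning gating split cells into Hoechst high-intensity objects or normal cells. Normal cells were split into healthy, pyknosed or fragmented nuclei, and pyknosed cells into mitotic or apoptotic. Tubulin, mitochondrial-mass and membrane-permeability phenotypes are per cents of healthy-nucleus cells.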

[1] = 12 h, 1 µM, compound concentration 1 uM
[2] = 12 h, 10 µM, compound concentration 10 uM
[3] = 24 h, 1 µM, compound concentration 1 uM
[4] = 24 h, 10 µM, compound concentration 10 uM
[5] = 48 h, 1 µM, compound concentration 1 uM
[6] = 48 h, 10 µM, compound concentration 10 uM

Cc1c(C(=O)NCCCN(C)C)sc2ncnc(Nc3ccc(F)cc3OC(C)CF)c12 (configuration not stated)
Population Fragmented Nuclei (%) [1]: 17.37% and 8.18% | Population Healthy Nuclei (%) [1]: 51.64% and 79.93% | Population Hoechst High Intensity Objects (%) [1]: 0% | Population Membrane Permeable-Phenotype (%) [1]: 0.91% and 2.79% | Population Mitochondria Different-Phenotype (%) [1]: 15.45% and 13.95% | Population Mitotic Cells (%) [1]: 92.42% and 75% | Population Normal (%) [1]: 100% | Population Pyknosed Nuclei (%) [1]: 30.99% and 11.9% | Population Tubulin-Different-Phenotype (%) [1]: 30.91% and 38.14% | Total Cell Count [1]: 213 and 269 | Population Apoptotic (%) [2]: 19.3% and 27.27% | Population Fragmented Nuclei (%) [2]: 12.69% and 4.88% | Population Healthy Nuclei (%) [2]: 43.46% and 60.98% | Population Hoechst High Intensity Objects (%) [2]: 0% | Population Membrane Permeable-Phenotype (%) [2]: 10.62% and 8% | Population Mitochondria Different-Phenotype (%) [2]: 35.4% and 21.45% | Population Mitotic Cells (%) [2]: 80.7% and 72.73% | Population Normal (%) [2]: 100% | Population Pyknosed Nuclei (%) [2]: 43.85% and 34.15% | Population Tubulin-Different-Phenotype (%) [2]: 46.9% and 77.82% | Total Cell Count [2]: 260 and 451 | Population Fragmented Nuclei (%) [3]: 16.28% and 8.79% | Population Healthy Nuclei (%) [3]: 68.99% and 76.87% | Population Hoechst High Intensity Objects (%) [3]: 0% | Population Membrane Permeable-Phenotype (%) [3]: 2.25% and 3.81% | Population Mitochondria Different-Phenotype (%) [3]: 5.06% and 8.05% | Population Mitotic Cells (%) [3]: 94.74% and 72.73% | Population Normal (%) [3]: 100% | Population Pyknosed Nuclei (%) [3]: 14.73% and 14.33% | Population Tubulin-Different-Phenotype (%) [3]: 28.09% and 38.14% | Total Cell Count [3]: 258 and 307 | Population Apoptotic (%) [4]: 33.11% and 50.51% | Population Fragmented Nuclei (%) [4]: 9.29% and 4.55% | Population Healthy Nuclei (%) [4]: 35.69% and 45.45% | Population Hoechst High Intensity Objects (%) [4]: 0% | Population Membrane Permeable-Phenotype (%) [4]: 13.54% and 11.11% | Population Mitochondria Different-Phenotype (%) [4]: 40.62% and 36.11% | Population Mitotic Cells (%) [4]: 66.89% and 49.49% | Population Normal (%) [4]: 100% | Population Pyknosed Nuclei (%) [4]: 55.02% and 50% | Population Tubulin-Different-Phenotype (%) [4]: 75% and 87.78% | Total Cell Count [4]: 269 and 396 | Population Apoptotic (%) [5]: 28.57% and 61.54% | Population Fragmented Nuclei (%) [5]: 15.91% and 10.44% | Population Healthy Nuclei (%) [5]: 79.55% and 85.44% | Population Hoechst High Intensity Objects (%) [5]: 0% | Population Membrane Permeable-Phenotype (%) [5]: 0% and 7.04% | Population Mitochondria Different-Phenotype (%) [5]: 6.94% and 2.59% | Population Mitotic Cells (%) [5]: 71.43% and 38.46% | Population Normal (%) [5]: 100% | Population Pyknosed Nuclei (%) [5]: 4.55% and 4.11% | Population Tubulin-Different-Phenotype (%) [5]: 15.92% and 33.7% | Total Cell Count [5]: 308 and 316 | Population Apoptotic (%) [6]: 51.69% and 82.89% | Population Fragmented Nuclei (%) [6]: 13.56% and 8.54% | Population Healthy Nuclei (%) [6]: 48.73% and 29.67% | Population Hoechst High Intensity Objects (%) [6]: 0% | Population Membrane Permeable-Phenotype (%) [6]: 14.78% and 17.81% | Population Mitochondria Different-Phenotype (%) [6]: 50.43% and 54.79% | Population Mitotic Cells (%) [6]: 48.31% and 17.11% | Population Normal (%) [6]: 100% | Population Pyknosed Nuclei (%) [6]: 37.71% and 61.79% | Population Tubulin-Different-Phenotype (%) [6]: 76.52% and 83.56% | Total Cell Count [6]: 236 and 246

Cc1ccc(-c2c(C(=O)CF)n(CCCO)c3ncnc(N)c23)cc1
Population Apoptotic (%) [1]: 36% and 12.9% | Population Fragmented Nuclei (%) [1]: 17.65% and 9.49% | Population Healthy Nuclei (%) [1]: 63.97% and 78.26% | Population Hoechst High Intensity Objects (%) [1]: 0% | Population Membrane Permeable-Phenotype (%) [1]: 1.15% and 2.53% | Population Mitochondria Different-Phenotype (%) [1]: 9.2% and 6.06% | Population Mitotic Cells (%) [1]: 64% and 87.1% | Population Normal (%) [1]: 100% | Population Pyknosed Nuclei (%) [1]: 18.38% and 12.25% | Population Tubulin-Different-Phenotype (%) [1]: 13.79% and 12.12% | Total Cell Count [1]: 136 and 253 | Population Apoptotic (%) [2]: 6.98% and 18.18% | Population Fragmented Nuclei (%) [2]: 10.16% and 6% | Population Healthy Nuclei (%) [2]: 66.84% and 77.5% | Population Hoechst High Intensity Objects (%) [2]: 0% | Population Membrane Permeable-Phenotype (%) [2]: 4% and 4.52% | Population Mitochondria Different-Phenotype (%) [2]: 8% and 11.61% | Population Mitotic Cells (%) [2]: 93.02% and 81.82% | Population Normal (%) [2]: 100% | Population Pyknosed Nuclei (%) [2]: 22.99% and 16.5% | Population Tubulin-Different-Phenotype (%) [2]: 19.2% and 29.03% | Total Cell Count [2]: 187 and 200 | Population Apoptotic (%) [3]: 12.12% and 12% | Population Healthy Nuclei (%) [3]: 62.58% and 87.98% | Population Hoechst High Intensity Objects (%) [3]: 0% | Population Membrane Permeable-Phenotype (%) [3]: 6.86% and 1.32% | Population Mitochondria Different-Phenotype (%) [3]: 2.94% and 5.29% | Population Mitotic Cells (%) [3]: 87.88% and 88% | Population Normal (%) [3]: 100% | Population Pyknosed Nuclei (%) [3]: 20.25% and 9.69% | Population Tubulin-Different-Phenotype (%) [3]: 14.71% and 10.57% | Total Cell Count [3]: 163 and 258 | Population Apoptotic (%) [4]: 9.3% and 10% | Population Fragmented Nuclei (%) [4]: 8.8% and 4.95% | Population Healthy Nuclei (%) [4]: 71.3% and 85.15% | Population Hoechst High Intensity Objects (%) [4]: 0% | Population Membrane Permeable-Phenotype (%) [4]: 8.44% and 2.33% | Population Mitochondria Different-Phenotype (%) [4]: 4.55% and 5.81% | Population Mitotic Cells (%) [4]: 90.7% and 90% | Population Normal (%) [4]: 100% | Population Pyknosed Nuclei (%) [4]: 19.91% and 9.9% | Population Tubulin-Different-Phenotype (%) [4]: 23.38% and 29.07% | Total Cell Count [4]: 216 and 202 | Population Apoptotic (%) [5]: 26.67% and 20% | Population Healthy Nuclei (%) [5]: 73.05% and 89.29% | Population Hoechst High Intensity Objects (%) [5]: 0% | Population Membrane Permeable-Phenotype (%) [5]: 1.64% and 1.78% | Population Mitotic Cells (%) [5]: 73.33% and 80% | Population Normal (%) [5]: 100% | Population Pyknosed Nuclei (%) [5]: 8.98% and 7.94% | Population Tubulin-Different-Phenotype (%) [5]: 7.38% and 16.44% | Total Cell Count [5]: 167 and 252 | Population Apoptotic (%) [6]: 9.09% and 27.27% | Population Fragmented Nuclei (%) [6]: 7.76% and 9.13% | Population Healthy Nuclei (%) [6]: 87.21% and 80.29% | Population Hoechst High Intensity Objects (%) [6]: 0% | Population Membrane Permeable-Phenotype (%) [6]: 1.57% and 0.6% | Population Mitochondria Different-Phenotype (%) [6]: 8.9% and 2.4% | Population Mitotic Cells (%) [6]: 90.91% and 72.73% | Population Normal (%) [6]: 100% | Population Pyknosed Nuclei (%) [6]: 5.02% and 10.58% | Population Tubulin-Different-Phenotype (%) [6]: 9.42% and 27.54% | Total Cell Count [6]: 219 and 208
